Assay results published in ChEMBL document CHEMBL4513216, “Probing the Open Global Health Chemical Diversity Library for Multistage-Active Starting Points for Next-Generation Antimalarials” (ACS Infect Dis, 2020).

Assay: Toxicity liver stage against HepG2, at 10uM
Format: cell-based
Set-up: test concentration 10 uM, cell line HepG2-A16-CD81EGFP
Details: human, HepG2-A16-CD81EGFP cells; read-out: INHIBITION
Procedure, shortened: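 Uninfected HepG2-A16-CD81EGFP cells, 3 × 10^3 per well, 1536-well, plated on prespotted compound at 10 μM final, parasite-free screening media added to match infected plates; puromycin 10 μM positive, DMSO 0.5% negative; run in parallel with 48 h PbLuc assay at 37 °C, 5% CO2; viability by CellTiter-Glo luminescence, normalized to controls.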

SMILES | cytotoxicity at 10 µM [%]
CS(=O)(=O)NC1CCN(CCc2ccccc2)CC1 | -1.76
CC(=O)N1CCC(C(=O)N(CC(F)F)c2cccc(Cl)c2)CC1 | 5.71
CCCc1nc(NCCCn2ccnc2)c2c(n1)c(C)nn2CC | 8.26
O=C(N1CCOCC1)N1CCCC(c2ncncc2-c2ccncc2)C1 (stereo not drawn) | -25.9
CCc1cnc(CNc2ccc(C(=O)N3CCCC(C)C3)cc2C)o1 (stereo not drawn) | -3.58
CCOc1nnc(CN(C)C2CCCN(c3cccnn3)C2)s1 (stereo not drawn) | -17.3
CC(C)C[C@H]1CN(c2nc3c(cc2C(N)=O)CCC3)CC[C@@]1(C)O | -4.51
Cc1nn(C)c(C)c1-c1cnc(C2CCCN(C)C2)cn1 (stereo not drawn) | -8.8
CCN(CC)C(=O)CN(C)C1CCc2ccccc21 (stereo not drawn) | -5.1
O=C(NCCNc1cnccn1)N1CC=C(c2ccccc2)CC1 | 6.39
Cc1ccc(-c2cnc3n2CCN(C)C32CCN(CC3CC3)CC2)cc1 | 11
COc1ccccc1NC(=O)c1cnc(C2CCN(C(C)=O)C2)nc1C (stereo not drawn) | 6.42
COc1ccccc1-c1nc(C(=O)N2CCOCC2)n2ccncc12 | 11.9
Cc1cc(CSc2ccccn2)on1 | 8.4
Cc1nc(CN(C)S(=O)(=O)c2ccccc2C(F)(F)F)no1 | -3.03
Cc1cc(C(F)(F)F)nn1C(C)C(=O)Nc1ccncc1 (stereo not drawn) | 3.1
Cc1nc2c(c(N3CCC4(CCCNC4=O)C3)n1)CCC2 (stereo not drawn) | -12.8
Cc1nc2c(c(NCC3Cc4ccccc4CN3C)n1)CCNCC2 (stereo not drawn) | -9.08
CCCc1nc(C)c(C(=O)NCCNc2ncccc2C#N)s1 | -19.5
CC(CCc1ccccc1)N1CCC(C(=O)Nc2cnccn2)CC1 (stereo not drawn) | 13.2
CCN1CC[C@@]2(C(=O)N3CCOCC3)CCN(C(=O)NC)CC[C@@H]12 | -12.7

SMILES | cytotoxicity at 10 µM [%]
CSc1cccc(CN(C)C(=O)CN2CCN(c3ncccn3)CC2)c1 | 4.64
CC(=O)c1ccc(Cl)c(Cl)c1OCC(=O)NC(C)C | -9.66
Cc1ccc(-n2c(SCC(=O)O)nnc2-c2ccccc2)cc1 | -19.3
COc1ccc(Cl)cc1CNC(=O)CN1CCC2(CCOC2)C1 (stereo not drawn) | -61.7
COCCN1CCCn2c(nc(CNC(=O)COC)cc2=O)C1 | -106
Cc1cc(S(=O)(=O)N2CCc3ccc(F)cc32)cc(C(=O)O)c1C | 3.2
Cc1csc(CCNCc2cnc3c(c2)c(C)nn3C)n1 | 5.76
c1ccc(Cn2cccn2)c(CNCc2cnc(N3CCCC3)nc2)c1 | -5.34
O=C(NCC1CC1)[C@H]1C[C@H]2OCC[C@H]2N(Cc2ccoc2)C1 | -3.01
CC(C)CC(=O)N1CCCCC(NC(=O)CCc2cccnc2)C1 (stereo not drawn) | -1.62
COc1ccc(S(=O)(=O)N2CCCC3(CCCN3S(C)(=O)=O)C2)cc1 (stereo not drawn) | -0.908
O=C1CN(C(=O)C2CN(c3ccccc3)CCO2)CCN1 (stereo not drawn) | 1.91
CCCc1noc(CCC(=O)N2CCCCC2Cn2cc(C)cn2)n1 (stereo not drawn) | -0.232
CN(Cc1nc(N)c2ccccc2n1)C1CCCN(c2cccnn2)C1 (stereo not drawn) | -12.2
CO[C@H]1CCN(S(=O)(=O)c2cn(C)cn2)[C@H]1Cc1ccccc1 | 6.19
Cc1ccc(-c2nc(CN3CCc4nn(C)c(=O)cc4C3)no2)cc1 | -8.38
CC(C)CNc1c(NCc2ccco2)c(=O)c1=O | -10.6
Cc1cc2ncn(C(=O)N3CCCCC3)c2cc1C | 10.3
CN(C)C(CNC(=O)NCCS(C)(=O)=O)c1ccco1 (stereo not drawn) | 4.41
N#Cc1c(N)nc2c(c1C1CCOC1)CCc1cc(O)ccc1-2 (stereo not drawn) | 23.4
CCSc1cncc(N2CCC(NC(=O)C3CCCCC3)CC2)n1 | 16.8

SMILES | cytotoxicity at 10 µM [%]
Cc1nc(C)c(C(=O)NCCNc2ncccc2C(F)(F)F)s1 | -3.08
Cc1oc(-c2ccsc2)nc1CC(=O)NCC(C)(C)CN(C)C | -5.81
CCc1cc(NCCCNS(C)(=O)=O)nc(-c2ccccn2)n1 | 1.8
Cc1cc(NC(=O)CN2CCC(N(C)Cc3ncc(C)o3)C2)n(C)n1 (stereo not drawn) | -6.49
CCn1cc(NC(=O)NCC(c2cccc(F)c2)N(C)C)cn1 (stereo not drawn) | 0.633
CC(N)C(=O)N1CCC(Oc2cccc(C(F)(F)F)c2)CC1 (stereo not drawn) | -8.54
Cc1nc(C(=O)Nc2cc(N3CCNC3=O)ccc2Cl)cs1 | -1.33
CSc1ccc(OC(C)C(=O)Nc2c(C)n[nH]c2C)cc1 (stereo not drawn) | 6.8
COc1cccc(C=CCCN2CCCN(C(C)=O)CC2)c1 | 6.67
Cc1nc(C)c(CN2CCOC[C@H](Oc3cnccn3)C2)s1 | -5.33
Cc1csc(NC(=O)[C@@H]2C[C@H]3[C@H](CCN3S(C)(=O)=O)O2)n1 | 1.64
COCCC1(CNC(=O)NCC2CCCN(C)C2)CCCC1 (stereo not drawn) | 0.131
CC(c1nc(C2CC2)no1)N1CCN(CCn2ccccc2=O)CC1 (stereo not drawn) | 25.8
CCC1CCN(CCn2cnc3c(C)csc3c2=O)CC1 | -6.94
Cn1cnc(S(=O)(=O)NCCCN2CCCC2)c1Cl | -11.6
Cc1nn(C)c2c(N3CCN(C)CC3)nc(C3CC3)nc12 | -5.2
CN(C)C(C(=O)NCC(F)(F)F)c1cccc(F)c1 (stereo not drawn) | -2.49
O=C(c1ccc2[nH]nnc2c1)N1CC[C@H](O)[C@]2(CCCO2)C1 | -2.98
CCCOc1cc(CNC(=O)Nc2cccnc2N2CCCC2)ccn1 | -2.06
CC(=O)N1CC2(CCN(C(=O)N(C)C)CC2)c2cc(C)ccc21 | 7.7
CC[C@@H]1N(Cc2cc(OC)cc(OC)c2)CCC[C@]12CCC(=O)N2C | 11.8

SMILES | cytotoxicity at 10 µM [%]
CCn1ccc(NC(=O)c2cc(C)on2)n1 | -2.23
CCN(C(c1cccnc1)c1ccc2c(c1)CCC2)S(C)(=O)=O (stereo not drawn) | 5.82
Clc1ccccc1OCCc1cc(C2CCNC2)n[nH]1 (stereo not drawn) | -32.9
CSc1nnc(CC2CCN(C(=O)Cc3ccncc3)CC2)n1C | -46.7
Cc1nc(N)cc(C2CN(C(=O)c3ccn(C)n3)CCO2)n1 (stereo not drawn) | 0.0241
CCc1c(C)sc2c1c(N)nc(=O)n2CCN1CCOCC1 | 1.17
COc1ccc(SC(C)C(=O)N2CCC(C(=O)N3CCCC3)CC2)cc1 (stereo not drawn) | 1.03
CO[C@H]1CN(Cc2ccccc2F)C[C@@]12CCCO2 | -8.19
CCN1CCN(CCNC(=O)c2sc(C)nc2C)CC1 | 0.927
COCCCN(CCOC)Cc1nc2c(cnn2C)c(=O)[nH]1 | -5.72
CC(C)(C)OC(=O)Cn1cccc(S(=O)(=O)N2CCCC2)c1=O | 5.54
NCC1Cc2cc(Cl)cc(-c3cncc(C(=O)N4CCCCC4)n3)c2O1 (stereo not drawn) | -53
NCC1Cc2cc(Oc3cc(F)c(CN4CCCC4)c(F)c3)ccc2O1 (stereo not drawn) | -8.97
CC(=O)N1CCC(C(=O)NCCN2CCCCC2)CC1 | -5.04
c1ccc(-c2nc(CN3CCOC(Cn4cncn4)C3)cs2)cc1 (stereo not drawn) | -4.33
COc1cc(CCC(=O)NCC2CC2)ccc1OCC(F)(F)F | -4.81
COc1c(C2SCC(=O)Nc3[nH]ncc32)cc2c(c1OC)OCO2 (stereo not drawn) | 0.219
O=C(NCCNc1cccnc1)C(c1cccnc1)N1CCCC1 (stereo not drawn) | 4.11
CCOCC1CN(Cc2ccc(OC)cc2)Cc2nn(CC3CC3)cc21 (stereo not drawn) | 18
Cc1ncnc2c1CCN(C(=O)c1cnccn1)CC2 | -5.19
